Screening results as filed in PubChem.
S1P4 antag – human S1P4 receptor antagonism. inhibition, % at 4.98 µM. AID 1510. S1P4-expressing cells, antagonist mode, reporter read-out. actives 0.26% (n = 220,000). O95977; in the data active = inhibition above about 29%;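 note: 0% = wells stimulated with agonist and 100% = vehicle wells without agonist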
Target sequence (O95977 whole entry, looked up): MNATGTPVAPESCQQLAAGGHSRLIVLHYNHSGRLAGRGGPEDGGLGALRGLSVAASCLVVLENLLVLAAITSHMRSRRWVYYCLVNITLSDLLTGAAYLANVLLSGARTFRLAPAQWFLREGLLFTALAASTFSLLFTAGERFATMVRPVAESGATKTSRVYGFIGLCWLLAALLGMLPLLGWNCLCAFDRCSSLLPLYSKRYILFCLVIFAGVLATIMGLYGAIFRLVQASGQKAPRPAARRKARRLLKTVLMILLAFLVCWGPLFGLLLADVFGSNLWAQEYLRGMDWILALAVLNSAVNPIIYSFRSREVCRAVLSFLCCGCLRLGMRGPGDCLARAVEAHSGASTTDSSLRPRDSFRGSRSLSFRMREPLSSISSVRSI
TNF necrop inh – TNF-alpha cell death inhibition in Jurkat FADD-/- cells | Jurkat FADD-/- TNF necroptosis rescue, ATP luminescence, 24 h; 0 = TNF only, 100 = no-TNF cells | activation (protection from cell death), % at 10 µM | actives 0.068% (n = 220,000);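 active = activation, meaning protection from cell death, of at least 50% relative to plate controls; inactive = activation below 50%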;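 note: necroptosis triggered by 40 ng/mL TNF-alpha added together with compound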
Tb hexokinase – T. brucei hexokinase 1 inhibition; recombinant TbHK1, G6PDH-coupled NADH A340; inhibition, % at 10 µM; actives 0.11% (n = 220,000);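 active = inhibition of 50% or more in the single-dose primary screen; inactive = inhibition below 50%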
L929 necroptosis – blocks zVAD induced death of L929 cells; AID 1377; actives 0.38% (n = 220,000); L929 zVAD necroptosis rescue, ATP luminescence, 24 h; with zVAD 60 µM; viability rescue, % at 10 µM;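 active = activation, scaled between plate controls, above about 75%, limit read from the data; inactive = activation under that limit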;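 note: 0% = zVAD with DMSO and 100% = DMSO alone without zVAD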
Dynein transport – blocks dynein driven cargo transport along microtubules; 3617.4 mouse cells, GR-EGFP nuclear translocation imaging; test concentration mostly 20 µM; stimulated with dexamethasone, 1 µM; active compounds read low; z-score, hits read low; actives 0.47% (n = 220,000); AID 1381;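 active = plate z-score of nuclear minus cytoplasmic receptor signal below a set negative limit, without overly bright fluorescence or cell loss, cut at about -3.5 in these data, passing the limit was not always enough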;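 note: z-score of nuclear minus cytoplasmic ring GR-EGFP intensity difference per well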
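Buffer or medium – tet-free medium with charcoal-stripped serum · Signal – automated 10x imaging of fixed Hoechst-stained cells · Also added – dexamethasone agonist, 1.0 µM final, for 30 min · Incubation – induction 48 h, compound 1 h, agonist 30 min · Read-out – GR-EGFP nuclear translocation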
S1P4 agonist – activates the human S1P4 receptor. activation, % at 4.98 µM. S1P4-expressing cell line, agonist reporter assay. actives 0.35% (n = 220,000). AID 1509. O95977; in the data active = activation above about 11%;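 note: 0% = DMSO vehicle and 100% = reference agonist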
Dynein confirm – dynein cargo transport inhibition, confirmation; shares compounds with Dynein transport; 3617.4 GR-EGFP nuclear translocation imaging, dexamethasone-induced; calls only at 20 µM; actives 69% (n = 1,000); AID 463116;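 active = inhibition of receptor movement into the nucleus at or above a set limit in both runs, with normal cell brightness and cell count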;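 note: dexamethasone at 1 µM final in well for 30 min; nuclear minus cytoplasmic GR-EGFP mean intensity difference in channel 2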
* = called active by the depositor; i = inactive; u = inconclusive; x = no result shown; + = active, no number. Only some compounds are listed: those with a hit (about 1.5% of all), similar ones and a draw of the others.

SMILES	S1P4 antag	TNF necrop inh	Tb hexokinase	L929 necroptosis	Dynein transport	S1P4 agonist	Dynein confirm
O=C(CCN1Cc2ccccc2C1)c1ccc2c(c1)OCCO2	7	-4	-10	0	-3.6*	0	u
Cc1cc(Sc2ncnc(N)c2[N+](=O)[O-])ncn1	9	-15	-19	6	-5.7*	-1	+
CC(=O)Nc1c2c3c(cccc3n(C)c1=O)C(=O)c1ccccc1-2	-6	0	-18	3	-0.14	2	x
O=[N+]([O-])/C=C/c1c(OCc2ccccc2)ccc2ccccc12	15	-10	3	1	-0.62	2	x
Cc1cc(C)c(NC(N)=S)c(C)c1	10	0	36	-1	0.37	0	x
CCCc1nc2c(nnn2Cc2ccccc2Cl)c(=O)[nH]1	-6	0	0	1	-0.73	0	x
C=CCn1c(SCC(=O)NCC2CCCO2)nnc1-c1ccccc1 (configuration not stated)	2	0	-2	1	-0.34	-1	x
COc1ccc(CC(=O)Nc2nn(C)c3nc4c(C)cccc4cc23)cc1	1	2	-6	0	-0.22	-2	x
COc1ccc(N=CC2=C(Nc3ccc(OC)cc3)c3c(C)nn(-c4ccccn4)c3CC2)cc1	8	-9	-1	1	-4.3	-2	i
CCCCCCCOC(=O)C[N+](C)(C)CCOC1CC2CCC1(C)C2(C)C (configuration not stated)	-3	-2	44	2	-4.6*	-2	i
O=[N+]([O-])c1cc(Oc2cccnc2)cc([N+](=O)[O-])c1	-9	0	-2	0	1.6	-1	x
O=C(NCCCN1CCCCCC1)c1ccc2c(Cl)c3c(nc2c1)CCCC3	-4	-4	0	-1	-3.7*	1	+
COc1ccc(NC(=O)/C=C/c2cc(Br)ccc2OC)cc1	18	-1	6	0	0.55	-3	x
Cc1cc(Nc2ccc([N+](=O)[O-])cc2)nc2ccccc12	5	1	3	0	0.98	-1	x
Cc1cc(Sc2nc(N)ncc2[N+](=O)[O-])ncn1	-7	-15	-14	0	-5*	1	+
Fc1ccc(Cn2ccc(-c3cnc(-c4ccccc4)s3)n2)cc1	6	0	-12	0	1.3	-4	x
COc1ccccc1NC(=O)c1cc2cc(Br)ccc2cc1O	-1	-8	11	3	-0.39	0	x
CC(=O)NC(CSC(CC(=O)c1ccco1)c1ccc(C)cc1)C(=O)O (configuration not stated)	8	2	-19	1	-4.3*	0	i
CC1(C)COC(/C=C/c2cccc([N+](=O)[O-])c2)=N1	18	-9	8	68	-4.5*	-3	+
CC1(C)Cc2c(C#N)c(NCC3CCCO3)nc(-c3ccco3)c2CO1 (configuration not stated)	-19	1	-1	0	-1.5	0	x
CCCSc1cc(NCCOC(C)=O)c([N+](=O)[O-])c2nonc12	-2	0	24	-1	-0.15	-2	x
Cc1nc2ccc(NC(=O)c3ccc(Cl)c([N+](=O)[O-])c3)cc2s1	-12	1	-4	1	0.27	-1	x
CCOC(=O)c1c(C)sc2c1N(C(=O)CCl)c1cc(Cl)ccc1S2	4	-13	-2	22	-4*	-1	+
O=C(NCC(=O)N1CC(O)CC1C(=O)N1CC(O)CC1C(=O)OCc1ccccc1)OCc1ccccc1 (configuration not stated)	4	1	1	0	-0.74	1	x
CC(/C=N/NC(=O)c1cc(-c2cccs2)[nH]n1)=C\c1ccccc1	-4	3	-5	16	-0.54	1	x
Cn1cc(Br)c(NC(=O)/C=C/C(=O)O)n1	-23	-20	26	-1	-6.2*	2	+
